Source: paper PMC9057237 (RSC Advances, 2020)

Columns and labels:
MTT cell viability assay = type: cell-based, rat; conditions: rat, RBL-2H3 cells
How it was run: (§1)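 Cells grown in DMEM with 10% FBS, penicillin (100 U mL−1) and streptomycin (100 μg mL−1) at 37 °C under humidified 5% CO2. Pure compounds tested at 1 to 400 μM; viability read by MTT assay. Mean, n = 3, relative to untreated (DMSO) control.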

neutrophil elastase (NE) = target: T1, neutrophil elastase (NE) (Homo sapiens, UniProt P08246); test: Cell-free elastase enzymatic activity assay; type: biochemical; conditions: read-out: Inhibition of elastase enzyme activity
T1 sequence (P08246 30-247 limits assumed): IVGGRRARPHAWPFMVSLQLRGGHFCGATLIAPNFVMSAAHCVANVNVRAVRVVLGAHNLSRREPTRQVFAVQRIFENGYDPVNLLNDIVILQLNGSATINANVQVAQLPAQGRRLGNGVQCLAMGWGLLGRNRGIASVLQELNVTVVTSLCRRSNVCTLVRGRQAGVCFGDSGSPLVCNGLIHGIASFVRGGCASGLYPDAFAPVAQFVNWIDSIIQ
How it was run: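 Neutrophils (6 × 10^5 cells per mL) preheated 5 min at 37 °C with CaCl2 (1 mM), primed with CB (1.5 μg mL−1) for 2 min, then fMLF (0.1 μM) to release elastase. Cell-free supernatant taken after centrifugation (1000g, 5 min, 4 °C), warmed to 37 °C and given test compound (10 μM) or DMSO for 2 min. MeO-Suc-Ala-Ala-Pro-Val-p-nitroanilide (100 μM) added for 10 min; A405 read. Mean ± S.E.M., n = 4; t-test.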

human neutrophils [1] = test: Elastase release in fMLF/cytochalasin B-induced human neutrophils; type: cell-based; conditions: for inhibition at 10 µM / IC50: Homo sapiens, Neutrophil; for inhibition at 10 µM: read-out: Elastase release % Inhibition; for IC50: read-out: Elastase release IC50
How it was run: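 Neutrophils isolated from venous blood of healthy adult volunteers aged 20–30 years. Release from activated cells measured with MeO-Suc-Ala-Ala-Pro-Val-p-nitroanilide as elastase substrate. Pure compounds tested at 0.3–10 μM. LY294002 as positive control. Mean ± S.E.M., n = 3–6, vs 0.1% DMSO control; IC50 is the concentration giving 50% inhibition.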

human neutrophils [2] = test: Superoxide anion generation in fMLF/cytochalasin B-induced human neutrophils; type: cell-based; conditions: for IC50: read-out: Superoxide anion generation IC50
How it was run: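 Human neutrophils taken from venous blood of healthy volunteers aged 20–30 years. Superoxide from activated cells measured as ferricytochrome c reduction. Pure compounds tested at 0.3–10 μM. Mean ± S.E.M., n = 3–6, vs 0.1% DMSO control; IC50 is the concentration giving 50% inhibition.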

SARS-CoV-2 M^pro = conditions: read-out: M^pro inhibition IC50; cited from earlier work
RBL-2H3 cells [3] = test: Antigen-induced degranulation; type: cell-based, rat; conditions: for % Inhibition of antigen-induced degranulation: mean ± SEM
RBL-2H3 cells [4] = test: A23187-induced degranulation; type: cell-based, rat; conditions: mean ± S.E.M.
[5] = system: human neutrophil elastase; conditions: read-out: Human neutrophil elastase IC50; previous study; cited from earlier work
RBL-2H3 cells [6] = test: MTT cell viability assay; type: cell-based, rat; conditions: 100 μM; MTT
How it was run: as §1

[7] = Homo sapiens, Neutrophil, read-out: Superoxide anion generation % Inhibition
[8] = at 10 μM, fMLF/CB-induced human neutrophils, mean ± S.E.M.

`CN1CCCC(n2nc(Cc3ccc(Cl)cc3)c3ccccc3c2=O)CC1` (stereo not drawn) [Azelastine, reference compound] showed a viability at 20 µM (MTT cell viability assay) of over 90%.
Compound `COc1cc(O)c2c(=O)c(OC)c(-c3ccc(O)cc3)oc2c1` [Compound 7, kumatakenin] has an inhibition at 10 µM (neutrophil elastase (NE)) of 20.3 to 27.1%, an inhibition at 10 µM (human neutrophils [1]) of 22.9 ± 4.29% and an IC50 (human neutrophils [1]) of over 10 µM. The inhibition at 10 µM (human neutrophils [2]; [7]) was 24.1 ± 2.75%, the IC50 (human neutrophils [2]; Homo sapiens, Neutrophil) was over 10 µM and the viability at 100 µM (MTT cell viability assay) was over 90%.
`COc1cc(O)c2c(=O)c(OC)c(-c3ccc(O)c(OC)c3)oc2c1` [Compound 9, pachypodol] showed an inhibition at 10 µM (neutrophil elastase (NE)) of 20.3 to 27.1%, an inhibition at 10 µM (human neutrophils [1]) of 31.6 ± 5.02% and an IC50 (human neutrophils [1]) of over 10 µM. It also gave an inhibition at 10 µM (human neutrophils [2]; [7]) of 67.5 ± 4.55%, an IC50 (human neutrophils [2]; Homo sapiens, Neutrophil) of 6.07 ± 0.65 µM and a viability at 100 µM (MTT cell viability assay) of over 90%.
In the case of `O=c1c(-c2ccc(O)cc2)coc2cc(O)cc(O)c12` [Genistein, reference compound], the inhibition at 10 µM (human neutrophils [1]) is reported as 31.6 ± 7.29%, the IC50 (human neutrophils [1]) is reported as 16.3 ± 4.26 µM and the inhibition at 3 µM (human neutrophils [2]; [7]) is reported as 67%. The IC50 (human neutrophils [2]; Homo sapiens, Neutrophil) was 1.52 ± 0.17 µM.
In the case of `O=c1cc(-c2ccc(O)c(-c3c(O)cc(O)c4c(=O)cc(-c5ccc(O)cc5)oc34)c2)oc2cc(O)cc(O)c12` [amentoflavone], the IC50 (SARS-CoV-2 M^pro) is given as 8.3 µM.
With penduletin [Compound 8] the “Elastase release % Inhibition” value (human neutrophils [1]; [8]) was 33.00 ± 7.94%, the “% Inhibition of antigen-induced degranulation” value (RBL-2H3 cells [3]; 1 μM) was 33.9 ± 8.6 % and the “% Inhibition of antigen-induced degranulation” value (RBL-2H3 cells [3]; 10 μM) was 85.8 ± 5.1 %. The IC50 (RBL-2H3 cells [3]; read-out: Antigen-induced degranulation IC50) was 3.8 µM, the “Superoxide anion generation % Inhibition” value (human neutrophils [2]; [8]) was 73.76 ± 5.24% and the “% Inhibition of A23187-induced degranulation” value (RBL-2H3 cells [4]; 1 μM) was 4.8 ± 3.9%. For the same compound, the “% Inhibition of A23187-induced degranulation” value (RBL-2H3 cells [4]; 10 μM) was 25.1 ± 7.3%, the IC50 [5] was 65.4 µM and the “% Viability, RBL-2H3” value (RBL-2H3 cells [6]) was over 90%.
